Experimental data reported in ChEMBL document CHEMBL1154814, “Synthesis and antimicrobial activities of 3-O-alkyl analogues of (+)-catechin: improvement of stability and proposed action mechanism” (Eur J Med Chem, 2010).
Values after ≈ are worked out from the molar mass of the structure shown.

What was measured:
Klebsiella pneumoniae = assay: Antibacterial activity against Klebsiella pneumoniae ATCC 10031 after 24 hrs by NCCLS method; assay type: functional; conditions: ATCC 10031, 24 h
Summary of the method: (§1)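 Agar dilution on Mueller Hinton agar. Overnight cultures on soybean casein digest agar at 37 °C were adjusted to 0.5 McFarland, then diluted 10-fold to 1.2 × 10^7 CFU/mL. 10 µL of each culture was spotted, incubated at 35 °C for 24 h. MIC taken as the lowest concentration preventing growth. Triplicates.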

Pichia kudriavzevii = assay: Antifungal activity against Candida krusei IFO 1664 after 24 to 72 hrs by NCCLS method; assay type: functional
Summary of the method: (§2)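 Yeasts were grown overnight on Sabouraud dextrose agar at 35 °C and adjusted in saline to 0.5 McFarland (1.0–5.0 × 10^6 cells/mL). This stock was diluted 1:100 then 1:20 to 5.0 × 10^2–2.5 × 10^3 cells/mL. Tubes were incubated at 35 °C for 48 h in ambient air. MIC taken as the lowest concentration preventing growth. Triplicates.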

Escherichia coli [1] = assay: Antibacterial activity against Escherichia coli ATCC 25922 after 24 hrs by NCCLS method; assay type: functional; conditions: ATCC 25922, 24 h; summary of the method: as §1
Bacillus subtilis = assay: Antibacterial activity against Bacillus subtilis ATCC 6633 after 24 hrs by NCCLS method; assay type: functional; conditions: ATCC 6633, 24 h; summary of the method: as §1
Proteus mirabilis = assay: Antibacterial activity against Proteus mirabilis ATCC 27853 after 24 hrs by NCCLS method; assay type: functional; summary of the method: as §1
Enterococcus faecalis = assay: Antibacterial activity against Enterococcus faecalis ATCC 29212 after 24 hrs by NCCLS method; assay type: functional; conditions: ATCC 29212, 24 h; summary of the method: as §1
Candida tropicalis = assay: Antifungal activity against Candida tropicalis IFO 10241 after 24 to 72 hrs by NCCLS method; assay type: functional; summary of the method: as §2
[2] = test system: Staphylococcus epidermidis; assay: Antibacterial activity against Staphylococcus epidermidis ATCC 0155 after 24 hrs by NCCLS method; assay type: functional; conditions: ATCC 0155, 24 h; summary of the method: as §1
Micrococcus luteus = assay: Antibacterial activity against Micrococcus luteus ATCC 10240 after 24 hrs by NCCLS method; assay type: functional; conditions: ATCC 10240, 24 h; summary of the method: as §1
Candida albicans = assay: Antifungal activity against Candida albicans ATCC 10231 after 24 to 72 hrs by NCCLS method; assay type: functional; summary of the method: as §2
Staphylococcus aureus = assay: Antibacterial activity against Staphylococcus aureus ATCC 25923 after 24 hrs by NCCLS method; assay type: functional; conditions: ATCC 25923, 24 h; summary of the method: as §1
Escherichia coli [3] = assay: Antibacterial activity against Escherichia coli ATCC 10536 after 24 hrs by NCCLS method; assay type: functional; conditions: ATCC 10536, 24 h; summary of the method: as §1
Clavispora lusitaniae = assay: Antifungal activity against Candida lusitaniae ATCC 42720 after 24 to 72 hrs by NCCLS method; assay type: functional; summary of the method: as §2
[4] = Chemical stability in PBS buffer at pH 7.4 assessed as compound remaining after 16 hrs by HPLC; assay type: physicochemical; conditions: read-out: Stability
Summary of the method: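 Compound at 200 µM in 1% DMSO / 50 mM PBS, pH 7.4, incubated at 37 °C without cells; pH was checked before and after. Samples went onto a C-18 HPLC column (35/65 CH3CN/H2O, 1 mL/min, column at 37 °C). Percent remaining was taken from peak integration against an internal standard at 254 nm.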

[5] = Drug uptake assessed as incorporation into egg phosphatidylcholine liposome by HPLC; assay type: ADME; conditions: artificial membrane
Summary of the method: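 Egg PC liposomes were diluted 10-fold in PBS, untrapped glucose was removed by centrifugation, and lipid was adjusted to 1 mg/mL. Compound in ethanol was added to final 50 µM with 10% ethanol. Percent incorporated into bilayers was derived from HPLC peak integration of compound left in solution.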

Row | Structure (SMILES) | MIC (Klebsiella pneumoniae) | MIC (Pichia kudriavzevii) | MIC (Escherichia coli [1]) | MIC (Bacillus subtilis) | MIC (Proteus mirabilis) | MIC (Enterococcus faecalis) | MIC (Candida tropicalis) | MIC [2] | MIC (Micrococcus luteus) | MIC (Candida albicans) | MIC (Staphylococcus aureus) | MIC (Escherichia coli [3]) | MIC (Clavispora lusitaniae) | remaining at 16 h [4] | Drug uptake [5]
1 | CCCO[C@H]1Cc2c(O)cc(O)cc2O[C@@H]1c1ccc(O)c(O)c1 | > 128 µg/mL | > 128 µg/mL | > 128 µg/mL | 128 µg/mL (≈ 385 µM) | > 128 µg/mL | 64 µg/mL (≈ 193 µM) | > 128 µg/mL | 64 µg/mL (≈ 193 µM) | 32 µg/mL (≈ 96.3 µM) | > 128 µg/mL | 64 µg/mL (≈ 193 µM) | > 128 µg/mL | > 128 µg/mL |  | 
2 | CCCCCCCCCC(=O)O[C@H]1Cc2c(O)cc(O)cc2O[C@@H]1c1ccc(O)c(O)c1 |  |  |  |  |  |  |  |  |  |  |  |  |  | 75% | 
3 | CCCCCCCCCCO[C@H]1Cc2c(O)cc(O)cc2O[C@@H]1c1ccc(O)c(O)c1 |  |  |  |  |  |  |  |  |  |  |  |  |  | > 90% | 100%
4 | CCCCCCCCCCCCO[C@H]1Cc2c(O)cc(O)cc2O[C@@H]1c1ccc(O)c(O)c1 |  |  |  |  |  |  |  |  |  |  |  |  |  |  | 100%
5 | COc1cc(CO[C@H]2Cc3c(O)cc(O)cc3O[C@@H]2c2ccc(O)c(O)c2)cc(OC)c1OC | 128 µg/mL (≈ 272 µM) | 128 µg/mL (≈ 272 µM) | > 128 µg/mL | 32 µg/mL (≈ 68 µM) |  | 64 µg/mL (≈ 136 µM) | 128 µg/mL (≈ 272 µM) | 32 µg/mL (≈ 68 µM) | 16 µg/mL (≈ 34 µM) | 64 µg/mL (≈ 136 µM) | 32 µg/mL (≈ 68 µM) | 64 µg/mL (≈ 136 µM) | 64 µg/mL (≈ 136 µM) |  | 
6 | CCCCCCO[C@H]1Cc2c(O)cc(O)cc2O[C@@H]1c1ccc(O)c(O)c1 |  |  |  |  |  |  |  |  |  |  |  |  |  |  | 100%
7 | CCCCCCCCO[C@H]1Cc2c(O)cc(O)cc2O[C@@H]1c1ccc(O)c(O)c1 |  |  |  |  |  |  |  |  |  |  |  |  |  |  | 100%
8 | CCCCCCCCCCCCCCO[C@H]1Cc2c(O)cc(O)cc2O[C@@H]1c1ccc(O)c(O)c1 |  |  |  |  |  |  |  |  |  |  |  |  |  |  | 100%
9 | CCCCCCCCCCCCCCCCO[C@H]1Cc2c(O)cc(O)cc2O[C@@H]1c1ccc(O)c(O)c1 |  |  |  |  |  |  |  |  |  |  |  |  |  |  | 100%
10 | Oc1cc(O)c2c(c1)O[C@H](c1ccc(O)c(O)c1)[C@@H](OCc1ccccc1)C2 | 128 µg/mL (≈ 336 µM) | > 128 µg/mL | > 128 µg/mL | 64 µg/mL (≈ 168 µM) | 128 µg/mL (≈ 336 µM) | 32 µg/mL (≈ 84.1 µM) | > 128 µg/mL | 64 µg/mL (≈ 168 µM) | 32 µg/mL (≈ 84.1 µM) | > 128 µg/mL | 64 µg/mL (≈ 168 µM) | > 128 µg/mL | > 128 µg/mL |  | 
11 | Oc1cc(O)c2c(c1)O[C@H](c1ccc(O)c(O)c1)[C@H](O)C2 [(-)-EPICATECHIN] | > 128 µg/mL | > 128 µg/mL | > 128 µg/mL | > 128 µg/mL | > 128 µg/mL | > 128 µg/mL | > 128 µg/mL | > 128 µg/mL | > 128 µg/mL | > 128 µg/mL | > 128 µg/mL | > 128 µg/mL | > 128 µg/mL |  | 
12 | C[C@@H]1[C@H](O)[C@@H](C)/C=C/C=C/C=C/C=C/C=C/C=C/C=C/[C@H](O[C@@H]2O[C@H](C)[C@@H](O)[C@H](N)[C@@H]2O)C[C@@H]2O[C@](O)(C[C@@H](O)C[C@@H](O)[C@H](O)CC[C@@H](O)C[C@@H](O)CC(=O)O[C@H]1C)C[C@H](O)[C@H]2C(=O)O [AMPHOTERICIN B] |  | 0.5 µg/mL (≈ 0.541 µM) |  |  |  |  | 0.5 µg/mL (≈ 0.541 µM) |  |  | 0.25 µg/mL (≈ 0.271 µM) |  |  | 0.5 µg/mL (≈ 0.541 µM) |  | 
13 | Oc1cc(O)c2c(c1)O[C@H](c1ccc(O)c(O)c1)[C@@H](O)C2 [CIANIDANOL] | > 128 µg/mL | > 128 µg/mL | > 128 µg/mL | > 128 µg/mL | > 128 µg/mL | > 128 µg/mL | > 128 µg/mL | > 128 µg/mL | > 128 µg/mL | > 128 µg/mL | > 128 µg/mL | > 128 µg/mL | > 128 µg/mL |  | 
14 | O=C(O)c1cn(C2CC2)c2cc(N3CCNCC3)c(F)cc2c1=O [CIPROFLOXACIN] | < 0.06 µg/mL |  |  | < 0.06 µg/mL | 0.125 µg/mL (≈ 0.377 µM) | 0.5 µg/mL (≈ 1.51 µM) |  | 0.25 µg/mL (≈ 0.754 µM) | < 0.06 µg/mL |  | 0.25 µg/mL (≈ 0.754 µM) |  |  |  | 
15 | O=C(O[C@@H]1Cc2c(O)cc(O)cc2O[C@@H]1c1ccc(O)c(O)c1)c1cc(O)c(O)c(O)c1 [EPICATECHIN GALLATE] | > 128 µg/mL | > 128 µg/mL | > 128 µg/mL | > 128 µg/mL | > 128 µg/mL | > 128 µg/mL | > 128 µg/mL | > 128 µg/mL | > 128 µg/mL | > 128 µg/mL | > 128 µg/mL | > 128 µg/mL | > 128 µg/mL |  | 
16 | Oc1cc(O)c2c(c1)O[C@H](c1cc(O)c(O)c(O)c1)[C@H](O)C2 [EPIGALLOCATECHIN] | > 128 µg/mL | > 128 µg/mL | > 128 µg/mL | > 128 µg/mL | > 128 µg/mL | > 128 µg/mL | > 128 µg/mL | > 128 µg/mL | > 128 µg/mL | > 128 µg/mL | > 128 µg/mL | > 128 µg/mL | > 128 µg/mL |  | 
17 | O=C(O[C@@H]1Cc2c(O)cc(O)cc2O[C@@H]1c1cc(O)c(O)c(O)c1)c1cc(O)c(O)c(O)c1 [EPIGALOCATECHIN GALLATE] | > 128 µg/mL | > 128 µg/mL | > 128 µg/mL | > 128 µg/mL | > 128 µg/mL | > 128 µg/mL | > 128 µg/mL | 128 µg/mL (≈ 279 µM) | 32 µg/mL (≈ 69.8 µM) | > 128 µg/mL | > 128 µg/mL | > 128 µg/mL | > 128 µg/mL | 15% | Not Active
18 | CCC(C)n1ncn(-c2ccc(N3CCN(c4ccc(OCC5COC(Cn6cncn6)(c6ccc(Cl)cc6Cl)O5)cc4)CC3)cc2)c1=O (configuration not stated) [ITRACONAZOLE] |  | 0.25 µg/mL (≈ 0.354 µM) |  |  |  |  | 0.06 µg/mL (≈ 0.085 µM) |  |  | 0.06 µg/mL (≈ 0.085 µM) |  |  | 0.125 µg/mL (≈ 0.177 µM) |  | 
19 | NC[C@H]1O[C@H](O[C@H]2[C@H](O)[C@@H](O[C@H]3O[C@H](CO)[C@@H](O)[C@H](N)[C@H]3O)[C@H](N)C[C@@H]2N)[C@H](O)[C@@H](O)[C@@H]1O.O=S(=O)(O)O [KANAMYCIN SULFATE] | 64 µg/mL |  | 8 µg/mL | 2 µg/mL | 32 µg/mL | 32 µg/mL |  | 4 µg/mL | 8 µg/mL |  | 16 µg/mL | 8 µg/mL |  |  | 
